A selection: hits, their analogues and other compounds. The true share with any hit is near 3.3%.
Lipid droplet = hepatic lipid droplet formation modulation | AID 1656 | inhibition, % at 6.5 µM | AML12 mouse hepatocytes, oleate lipid droplets, BODIPY imaging | 240,000 tested, 0.4% active;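 active = lipid droplet intensity inhibited by at least 50%, with more than 500 cells counted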
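Assay system: AML12 mouse liver cells | Compound dosing: One dose, 6.5 µM compound | Read-out basis: Droplet intensity reduction, % inhibition | Measured by: Fluorescence imaging, 20x objective, two fields per well | Schedule: Overnight treatment with compound plus oleate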
CendR NRP1 mod = modulators of CendR peptide binding to human neuropilin-1 | O14786 | FAM-RPARPAR peptide binding to NRP-1, fluorescence polarization | inhibition, % at 25 µM | 360,000 tested, 0.85% active;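 active = inhibition or corrected inhibition above about 18%, plus a signal ratio from 0.5 to 1.5, limit read from the data, passing the limit was not always enough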
m5-HT2A agonist = mouse HTR2A agonism via beta-arrestin recruitment. P35363. CHO-K1 mHTR2A beta-arrestin complementation, luminescence; percent of 30 µM serotonin response. activation, % at 7.6 µM. 360,000 tested, 0.66% active. AID 624169;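 active = activation above a run cutoff, the mean activation of all tested compounds plus 3 SD, cut at about 14% in these data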;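 note: 0% = plate median of compound wells and 100% = 30 µM serotonin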
Arr AP2 block = human beta-arrestin and AP2 interaction inhibition | FITC-arrestin peptide / GST-AP2 beads, flow cytometry; AP2 beta2 appendage carries R879A mutation | inhibition, % at 10 µM | 340,000 tested, 0.31% active | AID 504490;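 active = inhibition above a set limit, near 3 SD of compounds lacking own fluorescence, cut at about 54% in these data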;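 note: plate controls were DMSO wells for no effect and 5 µM unlabelled arrestin peptide for full effect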
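System: GST-AP2 R879A glutathione beads. Medium: PBS with 0.05% Tween 20 and 0.1% BSA. Also added: FITC-arrestin peptide, 50 nM. Incubation: 12 min plus 1 h, RT. Measured by: high-throughput flow cytometry of beads, ex 488, em 535 nm. Evaluation: percent drop in bead-associated FITC signal.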
sPLA2-III inh = Inhibits HGIII-sPLA2 liposome hydrolysis, primary screen. inhibition, % at 12.2 µM. 370,000 tested, 0.56% active. QFRET BODIPY PC-A2 liposome hydrolysis, fluorescence;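 active = inhibition above mean plus 3 SD of compounds lying within the high and low control bounds, cut at about 19% in these data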;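 note: 0% = median of test compound wells and 100% = no enzyme DMSO wells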
Target sequence (Q9NZ20 whole entry, looked up): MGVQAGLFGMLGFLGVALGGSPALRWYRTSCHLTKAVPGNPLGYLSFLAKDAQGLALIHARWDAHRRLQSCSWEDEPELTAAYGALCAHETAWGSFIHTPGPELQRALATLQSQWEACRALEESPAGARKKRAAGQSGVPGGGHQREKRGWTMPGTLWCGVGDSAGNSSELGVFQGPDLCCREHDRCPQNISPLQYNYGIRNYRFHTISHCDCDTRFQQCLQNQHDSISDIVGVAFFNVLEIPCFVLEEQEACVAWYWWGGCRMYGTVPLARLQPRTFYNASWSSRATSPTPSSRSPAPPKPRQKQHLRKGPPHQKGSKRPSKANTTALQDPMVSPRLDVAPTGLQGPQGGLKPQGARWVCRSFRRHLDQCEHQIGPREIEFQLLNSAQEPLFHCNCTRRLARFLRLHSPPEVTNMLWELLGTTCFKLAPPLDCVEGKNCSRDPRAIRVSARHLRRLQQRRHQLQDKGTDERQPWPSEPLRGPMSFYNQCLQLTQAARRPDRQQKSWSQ
M18AAP inhibitor = blocks P. falciparum M18 aspartyl aminopeptidase | AID 1822 | recombinant PfM18AAP, H-Glu-NHMec fluorogenic cleavage | 290,000 tested, 1.2% active | inhibition, % at 7.35 µM;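 active = inhibition above the campaign mean inhibition over all tested compounds plus 3 SD, cut at about 28% in these data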;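 note: 0% = plate median of test compound wells and 100% = 2 mM ZnCl2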
* = called active by the depositor; . = not tested or not shown.

SMILES | Lipid droplet | CendR NRP1 mod | m5-HT2A agonist | Arr AP2 block | sPLA2-III inh | M18AAP inhibitor
CCOC(=O)N1CCN(C(c2cc3ccccc3o2)c2nnnn2C(C)(C)C)CC1 (stereo not drawn) | . | 5 | -1 | . | 5 | .
COc1ccc(F)cc1C1=CC(=O)C[C@H](c2ccc3c(c2)OCO3)C1 | . | 25* | 6 | 17 | -10 | .
COc1cccc(CN(C)C(=O)[C@@H](Cc2ccccc2)NC(=O)[C@H]2O[C@@H](n3ccc(=O)[nH]c3=O)[C@H](O)[C@@H]2O)c1 | . | . | . | . | -8 | .
O=C(NNc1cccc(Cl)n1)c1cccnc1Cl | 8 | -3 | 4 | 6 | 10 | 32*
COc1ccc(CCNC(=O)c2cc(S(=O)(=O)N3CCOCC3)cn2C)cc1OC | -13 | -1 | -2 | 15 | 1 | -3
O=C1CCN(Cc2cccnc2)CCN1[C@H](CO)c1ccccc1 | 2 | 22* | 0 | -1 | 2 | 3
Cc1ccc(CN2CC(N3CCC(c4ccccc4)CC3)CS2(=O)=O)cc1 (stereo not drawn) | . | 4 | -1 | . | -6 | .
O=C(/C=C/[C@H]1O[C@@H](n2cnc3c(NC(=O)c4ccccc4)ncnc32)[C@H](O)[C@@H]1O)NCc1cccs1 | . | 18* | 6 | . | -1 | .
CCOc1ccc(-c2onc(C(F)(F)F)c2-c2cscn2)c(O)c1 | -13 | 27* | 3 | -14 | -29 | 17
CN(C(=O)COc1ccccc1)c1nnc(C23CC4CC(CC(C4)C2)C3)s1 | -53 | 19* | -1 | -3 | 0 | -1
CSc1ccccc1NC(=O)CSc1n[nH]c(C)c1[N+](=O)[O-] | -19 | 27* | -2 | 4 | -17 | 4
CCCC[n+]1c(C)sc2ccc(C)cc21 | -3 | 11 | 0 | -2 | -4 | 7
Cc1cccc(C(=O)N=c2sccn2C)c1[N+](=O)[O-] | -35 | 11 | 9 | 19 | 2 | -3
O=C(Nc1cccc([N+](=O)[O-])c1)C1C2CC/C=C\CCC21 (stereo not drawn) | 13 | 41* | 2 | 24 | 3 | 5
CN(C)c1ccc(-c2nn3c(-c4ccco4)nnc3s2)cc1 | . | . | . | . | 7 | .
O=C(NNS(=O)(=O)c1ccccc1)c1ccc([N+](=O)[O-])cc1 | 16 | -5 | 3 | 28 | -1 | 29*
Cc1nnc(NC(=O)c2ccccc2C(=O)O)s1 | -7 | 35* | 3 | 5 | 1 | 3
COc1ccc([C@H]2/C=C\CN(C(=O)C3CC3)[C@@H](C)C(=O)N2Cc2ccc(F)cc2)cc1 | . | 33* | 1 | 23 | -4 | .
COc1cc(-c2nc3cnccn3c2Nc2ccc3c(c2)OCCO3)ccc1O | -24 | 2 | 1 | 25 | -6 | 28
O=C(Nc1ccccc1F)C(=Cc1sc(N2CCOCC2)nc1-c1ccccc1)C(=O)Nc1ccccc1F | 68* | 136 | 5 | 23 | 8 | -4
Cn1c(SCC(=O)Nc2ccccc2F)nc2c(c1=O)SCC2 | -6 | 12 | 2 | 6 | 3 | 17
O=c1c2ccccc2sn1-c1cc(S(=O)(=O)N2CCOCC2)ccc1N1CCOCC1 | . | -4 | 6 | 40 | 12 | 31*
CC(=O)Nc1ccc(SC[C@H](Cc2ccccc2)N2CC[C@@H](C(C)(C)C)CCC2=O)cc1 | . | 28* | 2 | 2 | -8 | .
Cc1[nH]n(-c2ccccc2)c(=S)c1C=Nc1cccc([N+](=O)[O-])c1 | . | 24* | -2 | 12 | 7 | 50*
O=Cc1cc(N=Nc2ccc(S(=O)(=O)O)cc2)ccc1O | . | -12 | -12 | -4 | 1 | .
SMILES | Lipid droplet | CendR NRP1 mod | m5-HT2A agonist | Arr AP2 block | sPLA2-III inh | M18AAP inhibitor
CCOC(=O)/C=C/C(=O)OCc1csc(CC(=O)Nc2ccccc2C)n1 | 9 | 5 | 3 | -9 | -26 | 12
COCC(=O)N[C@H]1C=C[C@@H](CC(=O)NCc2ccccc2OC)O[C@@H]1CO | . | 2 | 1 | . | 3 | .
CC(=O)Nc1ccc(C(=O)N2CCCCC2c2cc(C(=O)Nc3cccc(C#N)c3)no2)cc1 (stereo not drawn) | . | -4 | -2 | . | 7 | .
CC(C)N1CCCCC(NC(=O)c2ccc(Br)cc2)C1=O (stereo not drawn) | . | . | . | . | 6 | .
CC1(C)CC(=O)C=C(Nc2ccc(C(=O)O)cc2)C1 | 10 | -6 | 1 | 15 | 3 | 2
CCOC(=O)C(C)Sc1nc(=O)n2ccccc2n1 (stereo not drawn) | -6 | 19* | 1 | -27 | -4 | -1
COc1ccc(S(=O)(=O)N/N=C\c2ccc3c(c2)OCO3)c(OC)c1 | -4 | 30* | -5 | 0 | 0 | 0
CCOC(=O)N1CCN(C(=O)COC(=O)c2oc3ccc(OC)cc3c2C)CC1 | -12 | 23* | 0 | -10 | -5 | 2
COc1ccc(C2CC(c3ccccc3)Nc3nc(NC(=O)c4cccs4)nn32)cc1 (stereo not drawn) | -15 | 31* | -1 | 40 | 5 | -1
COc1ccc(N2C[C@@]3(O)CC[C@@H](O)[C@@H](OC)[C@@H]3[C@@](C)(O)[C@@H]2CC=C(C)C)cc1 | . | . | . | . | 5 | .
N#CC1(c2ccccc2)CCCN1C(=O)c1ccccc1Cl (stereo not drawn) | 11 | 26* | -1 | -2 | 4 | -4
COC(=O)[C@@]12C[C@@H](CC(=O)NCc3cccc(C(F)(F)F)c3)C(=O)N(CCc3ccc(OC)c(OC)c3)C1=CCC(C)(C)C2 | . | 6 | 3 | . | -23 | .
Fc1ccc(CNC(=S)NC2CCCC2)cc1 | -18 | 32* | -5 | -7 | 13 | 4
O=C(NCc1ccco1)C1CC(c2ccc(C(F)(F)F)cc2)=NO1 (stereo not drawn) | . | 31* | -4 | 6 | 1 | .
CCCCNC(=O)[C@H]1C[C@H]1[C@@H](O)[C@H](CO)NC(=O)[C@H](CC(C)C)NC(=O)OC(C)(C)C | 0 | 34* | 4 | -6 | . | 4
CC(C)c1cccc(-c2csc(C(O)c3cccc(Cl)c3)n2)c1 (stereo not drawn) | . | -4 | -1 | . | -22 | .
CN(NS(=O)(=O)c1ccccc1)C(=O)c1ccccc1 | . | 5 | -4 | -5 | 1 | .
O=S(=O)(c1ccccc1)c1nc(-c2ccc(F)cc2)oc1N1CCOCC1 | -3 | 22* | -7 | 10 | 4 | -10
CCN(CC)CCN(Cc1cc2cc3c(cc2[nH]c1=O)OCO3)C(=S)NCC1CCCO1 (stereo not drawn) | -8 | 9 | -4 | 5 | 13 | 28*
CC(=O)c1sc(C(=O)O)c(-c2ccco2)c1-c1ccco1 | -1 | 3 | -3 | 2 | 0 | 30*
CCN1CCN(C(=S)c2ccc(SC)cc2)CC1 | 2 | -2 | 1 | -8 | 0 | 31*
CCNC(=O)Nc1ccc2c(c1)C(=O)N(C)[C@H]1CC[C@@H](CC(=O)NCCN3CCCC3)O[C@@H]1CO2 | . | . | . | . | 6 | .

Compound activity from PubChem.
